# Assay outcomes as filed in PubChem.
# KCNK9 inh – inhibitors of human KCNK9 two-pore domain potassium channel | HEK293 KCNK9, FluxOR thallium flux fluorescence; stronger effect = lower value | Q9NPC2 | 1.2% of 310,000 active | AID 488922 | B-score at 10 µM;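 active = ratio B-score over 3 SD below the library mean, with starting fluorescence within 5 SD of its mean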;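 note: negative B-score means less thallium flux so channel inhibition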
# KCNQ1 block – blocks the human KCNQ1 potassium channel. CHO-K1 KCNQ1, FluxOR thallium flux fluorescence; stronger effect = higher value. B-score at 10 µM. 1.3% of 310,000 active. AID 2642;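 active = compounds whose thallium flux B-score, printed positive for inhibition, exceeds three library SD while starting fluorescence stays within three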;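 note: channel opened by potassium depolarization with thallium stimulus after 20 min compound exposure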
# Target sequence (P51787 whole entry, looked up): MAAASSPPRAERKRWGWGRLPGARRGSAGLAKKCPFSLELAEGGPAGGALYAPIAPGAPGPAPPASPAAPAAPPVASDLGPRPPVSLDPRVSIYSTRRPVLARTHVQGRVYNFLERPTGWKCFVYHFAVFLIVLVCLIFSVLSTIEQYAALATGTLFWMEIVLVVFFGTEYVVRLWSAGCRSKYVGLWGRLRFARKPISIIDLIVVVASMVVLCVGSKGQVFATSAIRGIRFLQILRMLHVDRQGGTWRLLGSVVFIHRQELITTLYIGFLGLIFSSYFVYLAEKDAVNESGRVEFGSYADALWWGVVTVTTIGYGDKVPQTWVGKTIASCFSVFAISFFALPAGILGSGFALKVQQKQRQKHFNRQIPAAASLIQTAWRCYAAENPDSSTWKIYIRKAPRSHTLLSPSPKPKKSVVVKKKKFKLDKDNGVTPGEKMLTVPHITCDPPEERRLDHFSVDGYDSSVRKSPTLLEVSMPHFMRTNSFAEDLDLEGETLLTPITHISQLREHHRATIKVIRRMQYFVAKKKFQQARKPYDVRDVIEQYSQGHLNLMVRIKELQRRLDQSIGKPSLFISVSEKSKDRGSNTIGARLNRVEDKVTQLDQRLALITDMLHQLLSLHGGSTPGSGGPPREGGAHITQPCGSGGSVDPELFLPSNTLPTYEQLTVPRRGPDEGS
# KCNQ1 act – potentiators or activators of human KCNQ1 potassium channel. P51787. CHO-K1 KCNQ1, thallium flux FluxOR fluorescence; stronger effect = higher value. B-score at 10 µM. 0.35% of 310,000 active;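 active = fluorescence ratio B-score, a plate-corrected score, at least three library SD, with initial intensity B-score within 5 SD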
#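 Schedule – 37 °C overnight plating, 90-min dark dye load, 20-min compound pretreatment · System – stable KCNQ1 CHO-K1 line · Probe or stimulus – thallium- and potassium-containing depolarizing buffer · Measured by – kinetic FluxOR fluorescence, 10 s baseline plus 110 s post-stimulus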
# KCNK3 inh – human KCNK3 channel inhibition, primary screen | CHO-KCNK3 thallium flux, FluxOR fluorescence; stronger effect = lower value | O14649 | B-score at 10 µM | 0.84% of 340,000 active | AID 602410;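 active = B-score under library mean minus 4 SD, starting fluorescence ratio at most library mean plus 5 SD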;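 note: more negative B-score means stronger inhibition of thallium flux through KCNK3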
# hERG rescue – hERG (human) protection from proarrhythmic block; CHO-hERG, FluxOR thallium flux, dofetilide IC70 present; activation (rescue from dofetilide block), less the hit threshold, % at 10 µM; 0.51% of 310,000 active; AID 1511;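 active = activation above the mean of controls blocked by dofetilide plus 5 SD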;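 note: thallium influx through hERG after potassium depolarization seen as dye fluorescence rise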
# Kir21 block – inhibitors of mouse Kir2.1 inward-rectifier potassium channel; HEK293-Kir2.1, FluxOR thallium flux fluorescence; stronger effect = lower value; B-score at 10 µM; 0.85% of 310,000 active;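 active = fluorescence ratio B-score at or below minus 3 SD of library scores, with starting-brightness B-score within 2 SD, cut at about -4.2 in these data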;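 note: channel flux triggered by added potassium and thallium sulfate stimulus; B-score of peak minus minimum fluorescence over baseline after thallium stimulus; more negative B-score means stronger Kir2.1 block with less thallium influx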
# The depositor's hits bear a star; i = inactive; . = not tested or not shown. Shown are actives, neighbours in structure and some others; about 3.7% of the full set was active somewhere.
SMILES,KCNK9 inh,KCNQ1 block,KCNQ1 act,KCNK3 inh,hERG rescue,Kir21 block
Cc1ccc(OCCOCCN2CCN(C)CC2)c(C(C)(C)C)c1,i,i,i,i,-10,-1.8
COc1ccc([C@H]2[C@H](C(=O)OC(C)(C)C)N3N=Cc4ccccc4C3C23C(=O)c2ccccc2C3=O)cc1OC (stereo partly specified),i,i,i,i,1,1
CCN(CC)CC(=O)Nc1sc(C)cc1C(=O)c1ccccc1,i,i,i,i,-6,-0.89
Nc1nc(=S)[nH]c2c1C1(CCCC1)Cc1ccccc1-2,i,i,i,i,6.1*,-1.5
CC(OC(=O)CCC(=O)N1CCN(S(=O)(=O)c2ccc3ccccc3c2)CC1)C(=O)NC(N)=O (stereo unspecified),i,i,i,i,-4,-1.6
COc1ccc(C(=O)N/C(=C\c2cccc3ccccc23)C(=O)N2CCN(C)CC2)cc1OC,i,i,i,i,9.7*,0.05
O=C(Cc1c(F)cccc1Cl)NNC(=O)c1ccncc1,.,.,.,i,.,.
Cc1ccc(C(=O)CCC(=O)OCC(=O)NNC(=O)c2ccccc2Cl)cc1,.,.,.,i,.,.
COc1cc(S(=O)(=O)Nc2ccccc2)ccc1N=Cc1c(C)[nH]n(-c2ccc(C)cc2)c1=O,-9.6*,i,i,.,-3,-1.2
COC(=O)[C@H](Cc1c[nH]c2ccccc12)NC(=O)NCc1ccc(OC)c(OC)c1,i,i,i,i,-6,0.74
COc1cc(C2NC(=O)NC(C)=C2C(=O)OCc2ccccc2)ccc1O (stereo unspecified),i,i,i,i,-11,0.34
CCCCn1nc(NC(=O)COC)c2cc3ccc(C)cc3nc21,i,i,i,i,9.0*,1.6
O=[N+]([O-])c1ccccc1/C=N/N1CCN(c2ccc(Cl)cc2)CC1,-7.7*,i,i,i,-8,2.2
CCN(CC(=O)Nc1ccccc1C(F)(F)F)C(=O)CN1C(=O)NC2(CCCCC2)C1=O,i,i,i,i,-16,0.77
CCCn1cnc2c(SCc3ccccc3Cl)nc(N)nc21,.,.,.,i,.,.
CC(=N/O)/C(C)=N\NC(=O)c1ccccn1,i,8*,i,i,-16,-2.3
COC(=O)C1=C(C(=O)OC)[C@@H]2N(Cc3ccccc3)c3ccccc3[C@@]23C[C@@H](C(=O)OC)N(C(=O)c2cc(C)oc2C)C3=N1,i,i,i,i,0,0.58
CN1CCN(c2cc(N3CCc4ccccc4C3)c(F)cc2[N+](=O)[O-])CC1,i,i,i,i,-23,-4.7*
COc1ccc(C(=O)CC(=O)C(=O)Nc2cc(Cl)c(OC)cc2OC)cc1,i,i,i,i,-7,-1
CCOc1ccc(CCNC(=O)COC(=O)CCC(=O)c2cccs2)cc1OCC,i,i,i,i,-6,-5.3*
CCOC(=O)Cn1c(=S)[nH]c2c(oc3ccc(Cl)cc32)c1=O,i,i,12*,i,-14,-1.9
Cc1cc(C)n2nc(C(=O)N3CCOCC3)nc2n1,i,i,i,i,8.0*,-0.4
O=S(=O)(c1ccc(Cl)c(Cl)c1)c1snnc1-c1ccccc1,i,i,i,i,-9,-4.2*
Cc1ccc2[nH]c(=O)c(CN(CCc3ccccc3)C(c3nnnn3Cc3ccco3)C(C)C)cc2c1 (stereo unspecified),i,i,i,-8.9*,-5,0.52
CCn1nc(NS(=O)(=O)c2ccccc2[N+](=O)[O-])c2cc3cccc(C)c3nc21,i,i,i,i,-17,2.1
COc1ccc(CN(C2CC2)S(=O)(=O)c2ccccc2Br)cc1,.,.,.,i,.,.
CC(=O)Nc1nc2c(F)cccc2s1,i,i,18*,i,3,0.33
O=C(Oc1c(-c2ccccc2)c(=O)n2c3c(cccc13)CC2)c1ccccc1,i,i,i,i,-11,-1.6
O=C(Nc1cccc(NC(=O)c2cccs2)c1)c1ccco1,-6.6*,i,i,i,-13,-0.56
